Experimental data from ChEMBL document CHEMBL1142888, “Synthesis, antimicrobial, and anti-inflammatory activities of novel 2-(1-adamantyl)-5-substituted-1,3,4-oxadiazoles and 2-(1-adamantylamino)-5-substituted-1,3,4-thiadiazoles” (2007).
In brackets after ≈: the same amount, converted by molar mass.

Tests used:
[1] = tested on: Staphylococcus aureus; assay: Antimicrobial activity against Staphylococcus aureus IFO 3060 at 200 ug/disc after 24 hrs; type: functional; settings: IFO 3060, 24 h, read-out: IZ
[2] = tested on: Bacillus subtilis; assay: Antimicrobial activity against Bacillus subtilis IFO 3007 at 200 ug/disc after 24 hrs; type: functional; settings: IFO 3007, 24 h, read-out: IZ
[3] = tested on: Escherichia coli; assay: Antimicrobial activity against Escherichia coli IFO 3301 at 200 ug/disc after 24 hrs; type: functional; settings: IFO 3301, 24 h, read-out: IZ
[4] = tested on: Pseudomonas aeruginosa; assay: Antimicrobial activity against Pseudomonas aeruginosa IFO 3448 at 200 ug/disc; type: functional; settings: read-out: IZ
[5] = tested on: Candida albicans; assay: Antimicrobial activity against Candida albicans IFO 0583 at 200 ug/disc after 48 hrs; type: functional; settings: IFO 0583, 48 h, read-out: IZ
[6] = tested on: Rattus norvegicus; assay: Antiinflammatory effect on carrageenan-induced paw oedema Sprague-Dawley rat assessed as reduction of paw oedema at 20 mg/kg, ip; type: functional; parameters: scale not given: the % may be the effect or the level left; settings: route intraperitoneal
Procedure, shortened: (§1)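 Rats in groups of five, acclimatised two days, given compound (20, 40, 60 mg/kg) or indomethacin (10 mg/kg) i.p. as suspension in 1 ml 0.5% aqueous carboxymethyl cellulose 1 h before 0.1 ml 1% carrageenin in saline into right hind plantar tissue; left paw got saline. Paw volume by water plethysmometer at 4 h; % protection vs vehicle control; mean ± S.E.M., Student's t test.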

[7] = tested on: Staphylococcus aureus; assay: Antimicrobial activity against Staphylococcus aureus IFO 3060 after 24 hrs; type: functional; settings: IFO 3060, 24 h
[8] = tested on: Bacillus subtilis; assay: Antimicrobial activity against Bacillus subtilis IFO 3007 after 24 hrs; type: functional; settings: IFO 3007, 24 h
[9] = tested on: Escherichia coli; assay: Antimicrobial activity against Escherichia coli IFO 3301 after 24 hrs; type: functional; settings: IFO 3301, 24 h
[10] = tested on: Rattus norvegicus; assay: Antiinflammatory effect on carrageenan-induced paw oedema Sprague-Dawley rat assessed as reduction of paw oedema at 40 mg/kg, ip; type: functional; parameters: scale not given: the % may be the effect or the level left; settings: route intraperitoneal; procedure, shortened: as §1
[11] = tested on: Rattus norvegicus; assay: Antiinflammatory effect on carrageenan-induced paw oedema Sprague-Dawley rat assessed as reduction of paw oedema at 60 mg/kg, ip; type: functional; parameters: scale not given: the % may be the effect or the level left; settings: route intraperitoneal; procedure, shortened: as §1
[12] = tested on: Staphylococcus aureus; assay: Antimicrobial activity against Staphylococcus aureus IFO 3060 at 100 ug/disc after 24 hrs; type: functional; settings: IFO 3060, 24 h, read-out: IZ
[13] = tested on: Bacillus subtilis; assay: Antimicrobial activity against Bacillus subtilis IFO 3007 at 100 ug/disc after 24 hrs; type: functional; settings: IFO 3007, 24 h, read-out: IZ
[14] = tested on: Escherichia coli; assay: Antimicrobial activity against Escherichia coli IFO 3301 at 100 ug/disc after 24 hrs; type: functional; settings: IFO 3301, 24 h, read-out: IZ
[15] = tested on: Pseudomonas aeruginosa; assay: Antimicrobial activity against Pseudomonas aeruginosa IFO 3448 at 100 ug/disc; type: functional; settings: read-out: IZ
[16] = tested on: Pseudomonas aeruginosa; assay: microbe, parasite or virus in culture; settings: IFO 3448
[17] = tested on: Candida albicans; assay: Antimicrobial activity against Candida albicans IFO 0583 at 100 ug/disc after 48 hrs; type: functional; settings: IFO 0583, 48 h, read-out: IZ
[18] = tested on: Candida albicans; assay: Antimicrobial activity against Candida albicans IFO 0583 after 48 hrs; type: functional; settings: IFO 0583, 48 h
[19] = tested on: Rattus norvegicus; assay: Antiinflammatory effect on carrageenan-induced paw oedema Sprague-Dawley rat assessed as reduction of paw oedema at 10 mg/kg, ip; type: functional; parameters: scale not given: the % may be the effect or the level left; settings: route intraperitoneal; procedure, shortened: as §1

MIC [7] [µg/mL] | MIC [8] [µg/mL] | MIC [9] [µg/mL] | SMILES | zone of inhibition at 200 µg/disc [1] [mm] | zone of inhibition at 200 µg/disc [2] [mm] | zone of inhibition at 200 µg/disc [3] [mm] | zone of inhibition at 200 µg/disc [4] [mm] | zone of inhibition at 200 µg/disc [5] [mm] | Activity [6] [%] | Activity [10] [%] | further results
1 (≈ 2.67 µM) | 0.5 (≈ 1.34 µM) | 2 (≈ 5.34 µM) | O=C(NNC(=S)NC12CC3CC(CC(C3)C1)C2)c1ccc([N+](=O)[O-])cc1 | 20 | 24 | 19 | 15 | < 10 | 0.76 |  | 
2 (≈ 5.61 µM) | 2 (≈ 5.61 µM) | 1 (≈ 2.81 µM) | O=[N+]([O-])c1ccc(-c2nnc(NC34CC5CC(CC(C5)C3)C4)s2)cc1 | 16 | 18 | 17 | 12 | < 10 | 9.11 | 10.1 | Activity [11]: 10.74%
 | 1 (≈ 3.04 µM) | 4 (≈ 12.1 µM) | O=C(NNC(=S)NC12CC3CC(CC(C3)C1)C2)c1ccccc1 | < 10 | 22 | 16 | < 10 | < 10 | 2.32 | 1.8 | 
 |  |  | Clc1ccccc1C(c1ccccc1)(c1ccccc1)n1ccnc1 [CLOTRIMAZOLE] |  |  |  |  |  |  |  | zone of inhibition at 100 µg/disc [17]: 21 mm; MIC [18]: 2 µg/mL (≈ 5.8 µM)
 |  |  | COc1ccc2c(c1)c(CC(=O)O)c(C)n2C(=O)c1ccc(Cl)cc1 [INDOMETHACIN] |  |  |  |  |  |  |  | Activity [19]: 60.4%

SMILES | MIC [7] [µg/mL] | MIC [8] [µg/mL] | MIC [9] [µg/mL] | zone of inhibition at 200 µg/disc [1] [mm] | zone of inhibition at 200 µg/disc [2] [mm] | zone of inhibition at 200 µg/disc [3] [mm] | zone of inhibition at 200 µg/disc [4] [mm] | zone of inhibition at 200 µg/disc [5] [mm] | Activity [6] [%] | Activity [10] [%] | further results
CC1(C)S[C@@H]2[C@H](NC(=O)[C@H](N)c3ccccc3)C(=O)N2[C@H]1C(=O)O [AMPICILLIN] | 1 (≈ 2.86 µM) | 0.5 (≈ 1.43 µM) |  |  |  |  |  |  |  |  | zone of inhibition at 100 µg/disc [12]: 19 mm; zone of inhibition at 100 µg/disc [13]: 18 mm; zone of inhibition at 100 µg/disc [14]: 16 mm; zone of inhibition at 100 µg/disc [15]: 15 mm; MIC [16]: 2 µg/mL (≈ 5.72 µM)
